Source: ChEMBL document CHEMBL2203086, “Structure-Based Discovery of a Novel Pentamidine-Related Inhibitor of the Calcium-Binding Protein S100B” (ACS Med Chem Lett, 2012)
pIC50, pKd: −log10 of the molar value.

Experiments:
Malme-3M [1] = experiment: Growth inhibition of human MALME-3M cells overexpressing calcium-binding protein S100B after 4 days by SYBR green assay; assay type: functional, cell-based; conditions: for pIC50: Homo sapiens, Malme-3M, 96 h, read-out: IC50
How it was run: (§1)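 MALME-3M melanoma cells, stable hairpin-vector lines with scrambled control siRNA (high S100B) or S100B knockdown siRNA (clone #7), grown in IMDM with 20% FBS, neomycin omitted during assay. Seeded in 384-well plates and grown 24 h at 37 °C, 5% CO2. Compound added, DMSO in controls, then 4 days incubation. Lysed with 1.2% Igepal plus SYBR Green I (1:10,000) for 24 h. Fluorescence read at 485/520 nm as a DNA/cell-number measure, and IC50 derived.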

Malme-3M [2] = experiment: Growth inhibition of human MALME-3M cells transfected with S100B siRNA after 4 days by SYBR green assay; assay type: functional, cell-based; conditions: for pIC50: Homo sapiens, Malme-3M, 96 h, read-out: IC50; how it was run: as §1
[3] = Binding affinity to rat/bovine recombinant S100B expressed in Escherichia coli [HMS174(DE3)strain] by NMR spectroscopy
[4] = Binding affinity to rat/bovine recombinant S100B at weaker site expressed in Escherichia coli [HMS174(DE3)strain] by NMR spectroscopy
[5] = Binding affinity to rat/bovine recombinant S100B at tight site expressed in Escherichia coli [HMS174(DE3)strain] by NMR spectroscopy
[6] = Destabilization of rat/bovine S100B assessed as change in melting temperature by differential scanning calorimetry
How it was run: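 DSC on S100B dialyzed into 5 mM HEPES pH 7.2, 15 mM NaCl, 10 mM CaCl2, 0.5 mM TCEP, at 40-50 µM per monomer. Compound prepared in dialysis buffer, 200 µM final. Buffer reference scans subtracted and data normalized to protein concentration. Apparent Tm taken from peak maxima, compared against ligand-free S100B.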

Row | ΔTm [6] | Compound | IC50 (Malme-3M [1]; malme-3m) | IC50 (Malme-3M [2]; malme-3m) | Kd [3] | pIC50 (Malme-3M [1]) | pKd [4] | pKd [5] | pIC50 (Malme-3M [2]) | pKd ([3]; read-out: Kd)
1 |  | N=C(N)c1ccc(OCCCCCCOc2ccc(C(=N)N)cc2)cc1 [HEXAMIDINE] | Not Active | Not Active | Not Active |  |  |  |  | 
2 | 1 °C | N=C(N)c1ccc(OCCCCCOc2ccc(C(=N)N)cc2)cc1 [PENTAMIDINE] |  |  |  | 4.99 | 4.40 | 6.89 | 4.91 | 
3 | 18.3 °C | N=C(N)c1ccc(OCCCCCCCOc2ccc(C(=N)N)cc2)cc1 [HEPTAMIDINE] |  |  |  | 5.38 |  |  | 5.17 | 5.16
